Results as given in article PMC6198128 (Redox Biology, 2018).
Values joined by “and” are separate entries in the source; they are usually repeats but may differ in a detail not shown here. Identical values can stand only once. Like-named read-outs stand apart in the source and are kept apart here.

What was measured:
[1] = test system: HL-60 cells; type: cell-based, human; details: for effect of pretreatment on complex-induced apoptosis: HL-60, 2 h pretreatment (5 mM NAC or 5 µM inhibitor), then 4 µM complex for 48 h; for apoptotic cells (annexin V-FITC/PI): HL-60, 24 and 48 h, p < 0.05, DOX 2 µM, OXA 2.5 µM
[2] = test system: HL-60 (human promyelocytic leukemia); experiment: Alamar blue cytotoxicity assay, HL-60; type: cell-based; details: read-out: IC50 in µM
[3] = test system: PBMC (human peripheral blood mononuclear cells); experiment: Alamar blue cytotoxicity assay, PBMC; type: cell-based; details: 72 h, read-out: IC50 in µM
[4] = test system: SCC-9 (human oral squamous cell carcinoma); experiment: Alamar blue cytotoxicity assay, SCC-9; type: cell-based; details: Homo sapiens, SCC-9, 72 h, read-out: IC50 in µM
[5] = test system: HSC-3 (human oral squamous cell carcinoma); experiment: Alamar blue cytotoxicity assay, HSC-3; type: cell-based; details: read-out: IC50 in µM
[6] = test system: B16-F10 (mouse melanoma); experiment: Alamar blue cytotoxicity assay, B16-F10; type: cell-based; details: read-out: IC50 in µM
[7] = test system: MCF-7 (human breast carcinoma); experiment: Alamar blue cytotoxicity assay, MCF-7; type: cell-based; details: read-out: IC50 in µM
[8] = test system: K-562 (human chronic myelogenous leukemia); experiment: Alamar blue cytotoxicity assay, K-562; type: cell-based; details: read-out: IC50 in µM
[9] = test system: HepG2 (human hepatocellular carcinoma); experiment: Alamar blue cytotoxicity assay, HepG2; type: cell-based; details: read-out: IC50 in µM
[10] = test system: MRC-5 (human lung fibroblast); experiment: Alamar blue cytotoxicity assay, MRC-5; type: cell-based; details: read-out: IC50 in µM
[11] = test system: HCT116 (human colon carcinoma); experiment: Alamar blue cytotoxicity assay, HCT116; type: cell-based; details: read-out: IC50 in µM
[12] = test system: caspase-3 in HL-60 cells; experiment: Caspase-3 colorimetric activation assay; type: cell-based, human; details: HL-60, DEVD-pNA substrate, 48 h, p < 0.05; DOX 2 µM
Summary of the method: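 HL-60 cells were treated with test compound and lysed, and caspase-3 activity was read with a colorimetric kit using DEVD-pNA substrate, with absorbance at 405 nm. Total protein was measured by Bradford, and activity was expressed as specific activity per 10 mg protein. Data are mean ± S.E.M., with ANOVA and Student–Newman–Keuls test (p < 0.05) against vehicle.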

[13] = test system: calf thymus DNA (ctDNA); experiment: DNA intercalation assay; type: binding; details: cell-free, 15 µg/mL ctDNA, 1.5 µM ethidium bromide; complex 5, 10 and 20 µM; doxorubicin 10 µM
Summary of the method: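 Ethidium bromide displacement from calf thymus DNA in saline: 15 µg/mL ctDNA, 1.5 µM ethidium bromide, test compound at 5, 10 and 20 µM. Vehicle (0.1% DMSO) was the negative control and doxorubicin (10 µM) the positive control. Fluorescence was read at excitation 320 nm and emission 600 nm. Lower fluorescence was taken as intercalation.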

[14] = test system: HL-60 cells; experiment: Morphological analysis; type: cell-based, human; details: 24 and 48 h, DOX 2 µM, OXA 2.5 µM; for cell morphology: HL-60, May-Grunwald-Giemsa; for forward light scatter (FSC) / side scatter (SCC): HL-60, flow cytometry
Summary of the method: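 HL-60 cells were treated for 24 and 48 h, then stained with May-Grunwald-Giemsa and examined by light microscopy. In parallel, forward and side light scatter were quantified by flow cytometry, recording 10^4 events per sample with debris excluded. Vehicle was the negative control, with doxorubicin and oxaliplatin as positive controls.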

[15] = test system: HL-60 cells; type: cell-based, human
[16] = test system: HL-60 cells; experiment: Mitochondrial transmembrane potential; type: cell-based, human; details: HL-60, rhodamine 123, 24 h, p < 0.05; DOX 2 µM, OXA 2.5 µM
Summary of the method: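 HL-60 cells were grown in RPMI-1640 with 10% FBS, 2 mM L-glutamine and 50 µg/mL gentamycin at 37 °C, 5% CO2. After treatment, cells were loaded with rhodamine 123 (5 µg/mL) for 15 min at 37 °C in the dark and washed in saline.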

[17] = test system: HL-60 cells; experiment: Internucleosomal DNA fragmentation and cell cycle distribution; type: cell-based, human
Summary of the method: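 After 24 or 48 h treatment, HL-60 cells were permeabilized and stained with propidium iodide, and DNA content was measured by flow cytometry. 10^4 events were recorded per sample with debris excluded. Sub-G0/G1 was taken as internucleosomal DNA fragmentation, alongside G0/G1, S and G2/M fractions. Doxorubicin and oxaliplatin were positive controls; ANOVA with Student–Newman–Keuls test.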

[18] = test system: eight cancer cell lines (HL-60, K-562, HCT116, MCF-7, HepG2, HSC-3, SCC-9 and B16-F10); experiment: Alamar blue cytotoxicity assay, panel of cancer cell lines; type: cell-based; details: not cytotoxic at the concentrations tested, 72 h
Summary of the method: (§1)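 Human and mouse cell lines plus primary human PBMC (donor informed consent) grown in RPMI-1640 with 10% FBS, 2 mM L-glutamine and 50 μg/mL gentamycin at 37 °C, 5% CO2. Cells were mycoplasma-checked and >90% trypan-blue viable at start. Vehicle served as negative control; doxorubicin, oxaliplatin and piplartine were positive controls. Effect was taken as % of control absorbance, with IC50 and 95% CI from nonlinear regression.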

[19] = test system: non-cancer cells (MRC-5 and PBMC); experiment: Alamar blue cytotoxicity assay, non-cancer cells; type: cell-based, human; details: not cytotoxic at the concentrations tested, 72 h
Summary of the method: as §1

[20] = HL-60, 2 µM, 24 h of incubation
[21] = HL-60, 2 µM, 48 h of incubation
[22] = HL-60, 2.5 µM, 24 h of incubation
[23] = HL-60, 2.5 µM, 48 h of incubation

| SMILES | effect of pretreatment on complex-induced apoptosis [1] | IC50 ([2]; Homo sapiens, HL-60, 72 h) | IC50 ([3]; Homo sapiens, PBMC) | IC50 [4] | IC50 ([5]; Homo sapiens, HSC-3, 72 h) | IC50 ([6]; Mus musculus, B16-F10, 72 h) | IC50 ([7]; Homo sapiens, MCF7, 72 h) | IC50 ([8]; Homo sapiens, K562, 72 h) | IC50 ([9]; Homo sapiens, HepG2, 72 h) | IC50 ([10]; Homo sapiens, MRC5, 72 h) | IC50 ([11]; Homo sapiens, HCT-116, 72 h) | cell morphology [14] | forward light scatter (FSC) [14] | side scatter (SCC) [14] | reduction of the number of viable cells [15] | apoptotic cells (annexin V-FITC/PI) [1] | mitochondrial transmembrane potential [16] | other results |
| --- | --- | --- | --- | --- | --- | --- | --- | --- | --- | --- | --- | --- | --- | --- | --- | --- | --- | --- |
| N#CC(=C(/N)Sc1ccccc1N)/C(C#N)=C(/N)Sc1ccccc1N [U-0126] | reduced the complex-induced apoptosis | – | – | – | – | – | – | – | – | – | – | – | – | – | – | – | – | – |
| COc1cc(/C=C/C(=O)N2CCC=CC2=O)cc(OC)c1OC [PIP, Piplartine] | – | 14.1 µM | 34.2 µM | 16.5 µM | 14.1 µM | 10.6 µM | 10.3 µM | 18.6 µM | 6.3 µM | 17.3 µM | 5.4 µM | – | – | – | – | – | – | – |
| COc1cccc2c1C(=O)c1c(O)c3c(c(O)c1C2=O)C[C@@](O)(C(=O)CO)C[C@@H]3O[C@H]1C[C@H](N)[C@H](O)[C@H](C)O1 [DOX, Doxorubicin] | – | 0.3 µM | 5.1 µM | 0.5 µM | 0.3 µM | 0.1 µM | 1.1 µM | 0.3 µM | 0.1 µM | 1.5 µM | 0.1 µM | cell shrinkage, chromatin condensation and nuclear fragmentation | decrease in FSC | transient increase in SCC | 57.1% and 87.9% | increase in apoptotic cells | reduced the mitochondrial transmembrane potential | caspase-3 activation [12]: caused caspase-3 activation; ethidium bromide fluorescence (displacement from ctDNA) [13]: reduced the fluorescence intensity of ethidium bromide; DNA content (%) G0/G1 [17, 20]: 19.9 ± 2.5 %; DNA content (%) G2/M [17, 20]: 8.9 ± 1.5%; DNA content (%) S [17, 20]: 6.6 ± 1.6 %; DNA content (%) Sub-G0/G1 [17, 20]: 57.2 ± 2.5 %; DNA content (%) G0/G1 [17, 21]: 21.9 ± 3.0 %; DNA content (%) G2/M [17, 21]: 3.8 ± 0.9 %; DNA content (%) S [17, 21]: 6.5 ± 0.6 %; DNA content (%) Sub-G0/G1 [17, 21]: 65.5 ± 2.8 % |
| [Cl][Pt][Cl].c1ccc(P(c2ccccc2)c2ccccc2)cc1.c1ccc(P(c2ccccc2)c2ccccc2)cc1 [cis-[PtCl2(PPh3)2]] | – | – | – | – | – | – | – | – | – | – | – | – | – | – | – | – | – | IC50 [18]: > 31.6 µM; IC50 [19]: > 31.6 µM |
| O=C1[O][Pt]2([NH][C@@H]3CCCC[C@H]3[NH]2)[O]C1=O [OXA, oxaliplatin] | – | – | – | – | – | – | – | – | – | – | – | cell shrinkage, chromatin condensation and nuclear fragmentation | decrease in FSC | transient increase in SCC | 35.6% and 67.7% | increase in apoptotic cells | reduced the mitochondrial transmembrane potential | IC50 ([2]; HL-60, alamar blue, 72 h): 0.6 µM; IC50 ([3]; PBMC non-cancer cells, alamar blue): 9.4 µM; IC50 ([5]; HSC-3, alamar blue, 72 h): 3.1 µM; IC50 ([6]; B16-F10, alamar blue, 72 h): 2.2 µM; IC50 ([7]; MCF-7, alamar blue, 72 h): 5.7 µM; IC50 ([8]; K-562, alamar blue, 72 h): 1 µM; IC50 ([9]; HepG2, alamar blue, 72 h): 2.2 µM; DNA content (%) G0/G1 [17, 22]: 29.1 ± 2.4 %; DNA content (%) G2/M [17, 22]: 28.1 ± 2.6 %; DNA content (%) S [17, 22]: 12.6 ± 2.5%; DNA content (%) Sub-G0/G1 [17, 22]: 20.7 ± 2.9 %; DNA content (%) G0/G1 [17, 23]: 42.9 ± 2.8%; DNA content (%) G2/M [17, 23]: 23.4 ± 2.6 %; DNA content (%) S [17, 23]: 13.2 ± 0.8%; DNA content (%) Sub-G0/G1 [17, 23]: 24.8 ± 1.9 %; cell cycle effect ([17]; HL-60, 2.5 µM, p < 0.05): cell cycle arrest at the phase G2/M; IC50 ([10]; MRC-5 non-cancer cells, alamar blue, 72 h): 1.3 µM; IC50 ([11]; HCT116, alamar blue, 72 h): 4.1 µM |
| O=[N+]([O-])c1ccc(-c2nc(-c3ccncc3)c(-c3ccc(F)cc3)[nH]2)cc1 [PD 169316] | reduced the complex-induced apoptosis | – | – | – | – | – | – | – | – | – | – | – | – | – | – | – | – | – |
